System: U2OS
Test: Multiplex assay against U2OS
Assay type: toxicity, cell-based
Conditions: human
Method in brief: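 With compound added, live cells were imaged on a CQ1 microscope at 37°C and 5% CO2; staining with Hoechst33342, BioTracker Green Microtubule Cytoskeleton Dye, MitoTracker Red and Annexin V Alexa Fluor 680 had been done at seeding. The CellPathfinder machine-learning gating scheme split cells into Hoechst high-intensity objects or normal cells, normal cells into healthy, pyknosed or fragmented nuclei, and pyknosed cells into mitotic or apoptotic. The tubulin, mitochondrial-mass and membrane-permeability phenotypes are per cents of healthy-nucleus cells.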

[1] = 12 h, 0 µM, compound concentration 0 uM, replicate 1
[2] = 12 h, 0 µM, compound concentration 0 uM, replicate 2
[3] = 12 h, 1 µM, compound concentration 1 uM, replicate 1
[4] = 12 h, 1 µM, compound concentration 1 uM, replicate 2
[5] = 24 h, 0 µM, compound concentration 0 uM, replicate 1
[6] = 24 h, 0 µM, compound concentration 0 uM, replicate 2
[7] = 24 h, 1 µM, compound concentration 1 uM, replicate 1
[8] = 24 h, 1 µM, compound concentration 1 uM, replicate 2

Compound: CCNc1cc(N[C@H]2CC[C@H](O)CC2)nc(Nc2ccc3c(ccn3Cc3ccccc3)c2)n1
- Population Apoptotic (%) [1]: 37%
- Population Fragmented Nuclei (%) [1]: 14%
- Population Healthy Nuclei (%) [1]: 59%
- Population Hoechst High Intensity Objects (%) [1]: 6%
- Population Membrane Permeable-Phenotype (%) [1]: 39%
- Population Mitochondria Different-Phenotype (%) [1]: 98%
- Population Mitotic Cells (%) [1]: 62%
- Population Normal (%) [1]: 93%
- Population Pyknosed Nuclei (%) [1]: 25%
- Population Tubulin-Different-Phenotype (%) [1]: 100%
- Total Cell Count [1]: 243
- Population Apoptotic (%) [2]: 62%
- Population Fragmented Nuclei (%) [2]: 20%
- Population Healthy Nuclei (%) [2]: 57%
- Population Hoechst High Intensity Objects (%) [2]: 7%
- Population Membrane Permeable-Phenotype (%) [2]: 69%
- Population Mitochondria Different-Phenotype (%) [2]: 100%
- Population Mitotic Cells (%) [2]: 37%
- Population Normal (%) [2]: 92%
- Population Pyknosed Nuclei (%) [2]: 22%
- Total Cell Count [2]: 117
- Population Apoptotic (%) [3]: 64%
- Population Fragmented Nuclei (%) [3]: 4%
- Population Healthy Nuclei (%) [3]: 81%
- Population Hoechst High Intensity Objects (%) [3]: 1%
- Population Membrane Permeable-Phenotype (%) [3]: 33%
- Population Mitochondria Different-Phenotype (%) [3]: 30%
- Population Mitotic Cells (%) [3]: 35%
- Population Normal (%) [3]: 98%
- Population Pyknosed Nuclei (%) [3]: 13%
- Population Tubulin-Different-Phenotype (%) [3]: 88%
- Total Cell Count [3]: 129
- Population Apoptotic (%) [4]: 42%
- Population Fragmented Nuclei (%) [4]: 11%
- Population Healthy Nuclei (%) [4]: 75%
- Population Hoechst High Intensity Objects (%) [4]: 11%
- Population Membrane Permeable-Phenotype (%) [4]: 18%
- Population Mitochondria Different-Phenotype (%) [4]: 55%
- Population Mitotic Cells (%) [4]: 57%
- Population Normal (%) [4]: 88%
- Population Tubulin-Different-Phenotype (%) [4]: 76%
- Total Cell Count [4]: 120
- Population Apoptotic (%) [5]: 65%
- Population Fragmented Nuclei (%) [5]: 14%
- Population Healthy Nuclei (%) [5]: 46%
- Population Hoechst High Intensity Objects (%) [5]: 4%
- Population Membrane Permeable-Phenotype (%) [5]: 83%
- Population Mitotic Cells (%) [5]: 34%
- Population Normal (%) [5]: 95%
- Population Pyknosed Nuclei (%) [5]: 39%
- Population Tubulin-Different-Phenotype (%) [5]: 99%
- Total Cell Count [5]: 273
- Population Apoptotic (%) [6]: 71%
- Population Fragmented Nuclei (%) [6]: 23%
- Population Healthy Nuclei (%) [6]: 47%
- Population Hoechst High Intensity Objects (%) [6]: 10%
- Population Membrane Permeable-Phenotype (%) [6]: 92%
- Population Mitochondria Different-Phenotype (%) [6]: 100%
- Population Mitotic Cells (%) [6]: 28%
- Population Normal (%) [6]: 89%
- Population Pyknosed Nuclei (%) [6]: 29%
- Population Tubulin-Different-Phenotype (%) [6]: 100%
- Total Cell Count [6]: 121
- Population Apoptotic (%) [7]: 33%
- Population Fragmented Nuclei (%) [7]: 9%
- Population Healthy Nuclei (%) [7]: 77%
- Population Hoechst High Intensity Objects (%) [7]: 2%
- Population Membrane Permeable-Phenotype (%) [7]: 22%
- Population Mitochondria Different-Phenotype (%) [7]: 42%
- Population Mitotic Cells (%) [7]: 66%
- Population Normal (%) [7]: 97%
- Population Pyknosed Nuclei (%) [7]: 12%
- Population Tubulin-Different-Phenotype (%) [7]: 69%
- Total Cell Count [7]: 167
- Population Apoptotic (%) [8]: 70%
- Population Fragmented Nuclei (%) [8]: 14%
- Population Healthy Nuclei (%) [8]: 71%
- Population Hoechst High Intensity Objects (%) [8]: 9%
- Population Membrane Permeable-Phenotype (%) [8]: 23%
- Population Mitochondria Different-Phenotype (%) [8]: 53%
- Population Mitotic Cells (%) [8]: 29%
- Population Normal (%) [8]: 90%
- Population Pyknosed Nuclei (%) [8]: 14%
- Population Tubulin-Different-Phenotype (%) [8]: 65%
- Total Cell Count [8]: 132
